# Compound activity: PubChem, several laboratories
# A selection: hits, their analogues and other compounds. The true share with any hit is near 1.9%.
# PLC-beta3 inh – blocks human PLC-beta3 enzyme activity | Q01970 | Purified PLC-beta3, fluorogenic substrate, fluorescence | inhibition, % at 12.2 µM | 0.18% of 370,000 active; in the data active = inhibition above about 11%
# Target sequence (Q01970 whole entry, looked up): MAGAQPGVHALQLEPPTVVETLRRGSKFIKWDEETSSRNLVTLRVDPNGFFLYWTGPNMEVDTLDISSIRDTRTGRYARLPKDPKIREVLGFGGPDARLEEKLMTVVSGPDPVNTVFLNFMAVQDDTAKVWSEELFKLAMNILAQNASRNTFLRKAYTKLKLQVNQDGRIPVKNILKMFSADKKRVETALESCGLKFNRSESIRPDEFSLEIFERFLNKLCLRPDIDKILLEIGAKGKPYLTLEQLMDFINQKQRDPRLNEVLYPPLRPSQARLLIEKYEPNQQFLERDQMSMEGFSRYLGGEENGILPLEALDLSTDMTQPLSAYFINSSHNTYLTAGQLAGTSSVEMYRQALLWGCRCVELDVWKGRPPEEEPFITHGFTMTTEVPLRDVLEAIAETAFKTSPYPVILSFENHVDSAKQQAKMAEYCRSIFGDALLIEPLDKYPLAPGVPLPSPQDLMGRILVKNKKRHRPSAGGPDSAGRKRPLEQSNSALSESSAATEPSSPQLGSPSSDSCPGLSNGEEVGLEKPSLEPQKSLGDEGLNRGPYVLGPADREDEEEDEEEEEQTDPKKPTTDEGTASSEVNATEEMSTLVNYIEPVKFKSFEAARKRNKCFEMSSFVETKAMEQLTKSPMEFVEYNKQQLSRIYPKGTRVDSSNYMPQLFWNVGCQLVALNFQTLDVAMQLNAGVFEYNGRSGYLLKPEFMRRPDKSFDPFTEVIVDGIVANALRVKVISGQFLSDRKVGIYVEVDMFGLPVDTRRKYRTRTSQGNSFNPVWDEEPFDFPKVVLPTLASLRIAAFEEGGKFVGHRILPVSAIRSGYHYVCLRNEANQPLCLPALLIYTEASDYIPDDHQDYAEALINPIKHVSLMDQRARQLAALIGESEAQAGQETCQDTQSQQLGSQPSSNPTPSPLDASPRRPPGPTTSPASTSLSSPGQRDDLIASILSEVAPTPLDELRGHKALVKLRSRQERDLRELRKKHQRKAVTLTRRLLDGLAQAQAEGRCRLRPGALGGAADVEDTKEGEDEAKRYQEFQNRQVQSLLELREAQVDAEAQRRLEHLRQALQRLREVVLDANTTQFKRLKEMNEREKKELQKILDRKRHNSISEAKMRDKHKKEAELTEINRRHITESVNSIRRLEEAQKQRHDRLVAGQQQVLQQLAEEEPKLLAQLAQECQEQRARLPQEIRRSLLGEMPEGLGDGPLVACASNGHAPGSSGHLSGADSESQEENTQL
# HGIII-sPLA2 inh – Inhibits HGIII-sPLA2 liposome hydrolysis, primary screen; Q9NZ20; QFRET BODIPY PC-A2 liposome hydrolysis, fluorescence; inhibition, % at 12.2 µM; 0.56% of 370,000 active; AID 743126;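 active = inhibition above mean plus 3 SD of compounds lying within the high and low control bounds, cut at about 19% in these data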
# Arrestin-AP2 inh – human beta-arrestin and AP2 interaction inhibition; 0.31% of 340,000 active; AID 504490; FITC-arrestin peptide / GST-AP2 beads, flow cytometry; AP2 beta2 appendage carries R879A mutation; inhibition, % at 10 µM;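 active = inhibition above a set limit, near 3 SD of compounds lacking own fluorescence, cut at about 54% in these data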
#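 Assay system: GST-AP2 R879A bound to glutathione beads, E. coli-expressed; Medium: PBS with 0.05% Tween 20 and 0.1% BSA; Also added: fluorescein-tagged arrestin peptide at 50 nM final; Timing: 12 min plus 1 h, RT; Measured by: flow cytometry, FL1 (488/535 nm); Evaluation: percent drop in bead-associated FITC signal.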
# proCasp3 act – procaspase-3 (human) activation | P42574 | 0.11% of 330,000 active | activation, % at 8.5 µM | AID 463141 | recombinant procaspase-3 D3A, Ac-DEVD-pNA absorbance 405 nm;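 active = activation above the mean of all tested compounds plus 3 SD, cut at about 21% in these data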
#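 Technique: 405 nm absorbance of p-nitroaniline, reads at 0 and 120 min; Test system: Procaspase-3 D3A mutant; Incubation: 1 h enzyme-compound preincubation, then 2 h substrate reaction, 25 °C; Repeats: singlicate, each compound tested once; Benchmarks: low control DMSO wells, high control DMSO plus 5 µM PC-3 D3A.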
# proCasp7 act – activates human procaspase-7, counter-screen for procaspase-3 activators | activation, % at 8.5 µM | recombinant procaspase-7, Ac-DEVD-pNA absorbance 405 nm; D23A/D198A/D206A triple mutant, cannot self-cleave; scale: DMSO 0, 5 µM enzyme 100 | P55210 | 0.093% of 330,000 active;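 active = percent activation above the screen-wide mean plus 3 SD, cut at about 25% in these data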
#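 Test system: Procaspase-7 triple mutant (PC-7 D3A). Also added: Ac-DEVD-pNA substrate, 400 µM as added. Schedule: 1 h enzyme–compound preincubation and 2 h substrate reaction, both 25 °C. Signal: p-Nitroaniline absorbance at 405 nm, read at 0 and 120 min. Control set: low DMSO alone, high DMSO plus 5 µM PC-7.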
# PLC-gamma1 inh – PLC-gamma1 (human) inhibition, primary screen; P19174; purified PLC-gamma1, fluorogenic substrate, fluorescence; inhibition, % at 12.2 µM; 0.84% of 370,000 active; AID 720700; in the data active = inhibition above about 9.5%
# Arr-AP2 CP1 – blocks beta-arrestin peptide binding to human AP2; 2% of 1,300 active; shares compounds with Arrestin-AP2 inh; GST-AP2 beads, FITC arrestin peptide binding, flow cytometry; GST-fused beta2-adaptin appendage, R879A mutant; inhibition, % at 10 µM;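 active = inhibition above a set limit, roughly 3 SD of non-fluorescent compound noise, cut at about 38% in these data; inactive = inhibition at or below that limit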;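 note: loss of bead fluorescence from 50 nM FITC arrestin peptide bound to appendage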
# GST GSH counter – counter-screen for beta-arrestin AP2 inhibitors: GST-GSH bead binding | shares compounds with Arrestin-AP2 inh | GST-fluorescein binding to GSH beads, fluorescence | AID 588338 | inhibition, % at 10 µM | 2% of 1,300 active;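 active = inhibition above 50%, about 3 SD of the inhibition seen with non-fluorescent compounds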;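 note: fluorescein maleimide labelled GST captured on 4 micron glutathione beads; higher means more loss of bead fluorescence from quenching or blocked binding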
# Hits are given with their value; - = inactive; . = no result given.
SMILES,PLC-beta3 inh,HGIII-sPLA2 inh,Arrestin-AP2 inh,proCasp3 act,proCasp7 act,PLC-gamma1 inh,Arr-AP2 CP1,GST GSH counter
O=C1CC(c2ccc3ccccc3c2)N=C2N(Cc3ccc4c(c3)OCO4)C/C(=C/c3ccccc3)N12 (stereo not drawn),-,-,.,.,.,-,.,.
CC(OC(=O)c1nn(C(C)C)c(=O)c2ccccc12)C(=O)Nc1ncc(Cl)cc1Cl (stereo not drawn),-,-,61,-,-,-,-,-
Cc1cc(C(=O)Nn2cnc3ccccc3c2=O)ccc1[N+](=O)[O-],-,-,54,-,-,-,-,-
CCOc1cccc(/C=N/NC(=O)c2ccc3c(c2)OCCO3)c1O,-,-,-,-,-,-,.,.
CC(NCc1ccco1)C(=O)N1CCN(c2cccc(C(F)(F)F)c2)CC1 (stereo not drawn),-,-,.,.,.,-,.,.
O=C(/C=C/c1ccccc1[N+](=O)[O-])NCCCN1CCCC1=O,-,-,57,-,-,-,-,-
CCn1cc(C(=O)Nc2ccc(C)c([N+](=O)[O-])c2)cn1,-,-,57,-,-,-,-,-
COc1ccc2c(c1)CCCN2C(=O)C1CCCN(S(=O)(=O)c2cc(OC)ccc2OC)C1 (stereo not drawn),-,-,.,.,.,-,.,.
Cc1ccc(-c2nnc(SCC(=O)N/N=C/c3ccccc3C(=O)O)n2C2CCCCC2)cc1,-,-,68,-,-,-,-,-
COC(=O)C1(C)NC(c2ccc(O)cc2)C2C(=O)N(c3ccccc3)C(=O)C21 (stereo not drawn),-,-,-,-,-,-,.,.
O=c1c(Cc2c(F)cccc2Cl)c(O)ccn1CCCn1ccnc1,-,-,63,-,-,-,-,-
CN(C)c1cccc(/C=C2\CC3(OC(=O)c4ccc(F)cc4)CCCN2C3)c1 (stereo not drawn),-,-,.,.,.,-,.,.
O=CN1CCN(C(C(=O)NC2CCCC2)c2cc3c(cc2[N+](=O)[O-])OCO3)CC1 (stereo not drawn),-,-,60.4,-,-,-,-,-
Cc1cc(NC(=O)c2ccc(F)cc2F)n(-c2nc3ccccc3[nH]2)n1,.,.,-,-,-,.,-,-
CC(C)c1ccc(OCc2ccc(C(=O)N3CCN(c4ccccn4)CC3)cc2)cc1,-,-,56,-,-,-,-,-
O=C(NNC1=NS(=O)(=O)c2ccccc21)c1ccc(Cl)cc1,-,-,58,-,-,-,-,-
C=CCN1C(=O)c2ccc(C(=O)N3CCN(S(=O)(=O)c4cccc(F)c4)CC3)cc2C1=O,-,-,66,-,-,-,-,-
Cc1ccc(NC(=O)Nc2cnccn2)c(C)c1,-,-,-,-,-,-,-,-
CSCCC(NS(=O)(=O)c1ccccc1F)C(=O)NCC(C)(C)N1CCOCC1 (stereo not drawn),-,-,56,-,-,-,-,-
CCCCOCCCNC(=O)C[C@@H]1C(=O)N(Cc2ccc(OC)cc2)C2=CCN(C(=O)OC(C)(C)C)C[C@]21C(=O)OCC,-,-,.,.,.,-,.,.
COc1ccc(-c2cc(C(F)F)n3ncc(C(=O)Nc4cc(C)on4)c3n2)cc1,-,-,103.5,-,-,-,-,-
Nc1cc([N+](=O)[O-])ccc1O,-,-,-,-,-,-,.,.
Nc1nn(-c2ccccc2)c(N)c1N=Nc1ccccc1F,-,-,56,-,-,-,-,-
Cc1ccccc1NS(=O)(=O)c1ccc(-c2ccc(=O)[nH]n2)o1,-,-,-,-,-,-,.,.
O=C(O)[C@H]1CC=C[C@H]2CCN(Cc3ccc(Cl)c(Cl)c3)C(=O)[C@@H]12,-,-,67,-,-,-,-,-
SMILES,PLC-beta3 inh,HGIII-sPLA2 inh,Arrestin-AP2 inh,proCasp3 act,proCasp7 act,PLC-gamma1 inh,Arr-AP2 CP1,GST GSH counter
Cc1c(O)ccc2c(CC(=O)N[C@@H](Cc3ccc(O)cc3)C(=O)O)cc(=O)oc12,-,-,-,.,.,-,.,.
CCOC(=O)C1CCN(c2cc3c(cc2NC(=O)c2ccc(F)cc2)n(C)c(=O)n3C)CC1,-,-,-,-,-,-,-,-
CCOC(=O)C1CCN(c2cc3c(cc2NC(=O)c2ccccc2Cl)n(C)c(=O)n3C)CC1,-,-,-,-,-,-,-,-
COc1cccc(NC(=O)Nc2cnccn2)c1,-,-,-,-,-,-,-,-
COc1ccc(/C=N\N=C2/SC(CC(=O)O)C(=O)N2c2ccc(O)cc2)cc1 (stereo not drawn),-,-,56,-,-,-,-,-
O=C1CCCC/C1=N\Nc1ccc(OCc2ccccc2)cc1,-,-,98,-,-,-,-,-
COc1ccc(Nc2nc(C)nc3c2nnn3Cc2ccccc2Cl)c(OC)c1,-,-,-,-,-,-,.,.
Cc1cc(NC(=O)/C=C/c2ccccc2Cl)n(-c2nc3ccccc3[nH]2)n1,-,-,100.6,-,-,-,-,-
Nc1nn(-c2ccccc2)c(N)c1N=Nc1ccccc1,-,-,-,-,-,-,.,.
Cc1ccc(S(=O)(=O)NCC(=O)N2CCN(c3ccccn3)CC2)s1,-,-,.,.,.,-,.,.
CC(=O)Nc1ccc(C(=O)N/N=C/c2cc(Br)cc(Br)c2O)cc1,-,-,-,-,-,-,.,.
O=C1c2ccccc2NC(c2cnc3ccccc3n2)N1O (stereo not drawn),-,-,94,-,-,-,-,-
COc1ccc(/C=N/N=C2\SC(CC(=O)O)C(=O)N2c2ccccc2)cc1 (stereo not drawn),-,-,-,-,-,-,.,.
COc1ccccc1CN1CC(C(=O)NCc2c(F)ccc(C)c2F)CCC1=O (stereo not drawn),-,-,-,-,-,-,-,-
Cc1ccccc1CC(=O)Nc1ccc2c(c1)CCC2,-,-,60,-,-,-,-,-
CCOc1ccc(-c2c(C(=O)N/N=C/c3cccs3)nnn2-c2nonc2N)cc1,-,-,61,-,-,-,-,-
COc1ccc(C(CCOC(=O)Oc2ccccc2)c2cc(OC)c(OC)c(OC)c2)cc1 (stereo not drawn),-,-,.,.,.,-,.,.
O=[N+]([O-])c1ccc(NS(=O)(=O)c2cccc3cccnc23)cc1,-,-,55.4,-,-,-,-,-
O=C(CCNC(=O)c1ccc(Cl)cc1)NCCC1=CCCCC1,-,-,64,-,-,-,-,-
Cc1ccc(-n2c(Cc3cccs3)nnc2SCC(=O)Nc2ccccc2-c2ccccc2)cc1,-,-,.,.,.,-,.,.
O=[N+]([O-])c1ccc(/C=C/c2ccc3cccc(O)c3n2)cc1,-,-,57,-,-,-,-,-
O=C(CC12CC3CC(CC(C3)C1)C2)NC(Cc1ccccc1)C(=O)O (stereo not drawn),-,-,55,-,-,-,-,-
O=S1(=O)CCN(CCCc2ccccc2)CC1,-,-,.,.,.,-,.,.
